Results taken from ChEMBL document CHEMBL4402562, “Discovery of Novel Peptidomimetic Boronate ClpP Inhibitors with Noncanonical Enzyme Mechanism as Potent Virulence Blockers in Vitro and in Vivo” (J Med Chem, 2020).
The source made the active and inactive calls. The rule behind the calls is not given here.

Experiments:
[1] = Induction of hemolysis in sheep erythrocytes by measuring hemoglobin release incubated for 15 mins; type: cell-based, Ovis aries, Erythrocyte
Method in brief: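 Serially diluted compound mixed directly with 2% sheep erythrocytes in 10 mM Tris pH 7.4, 0.9% NaCl. Buffer served as negative and water as positive control. After 1,500 rpm, 15 min spin, released hemoglobin read at 545 nm. Three experiments, triplicate tubes.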

[2] = target: T1, ATP-dependent Clp protease proteolytic subunit (Staphylococcus aureus (strain NCTC 8325)) (UniProt Q2G036); assay: Inhibition of N-terminal His6-sumo-tagged full length Staphylococcus aureus ClpP expressed in Escherichia coli […] (DE3) assessed as Kinact/Ki ratio […] and measured after 1 hr by fluorescence based assay
T1 sequence (whole entry): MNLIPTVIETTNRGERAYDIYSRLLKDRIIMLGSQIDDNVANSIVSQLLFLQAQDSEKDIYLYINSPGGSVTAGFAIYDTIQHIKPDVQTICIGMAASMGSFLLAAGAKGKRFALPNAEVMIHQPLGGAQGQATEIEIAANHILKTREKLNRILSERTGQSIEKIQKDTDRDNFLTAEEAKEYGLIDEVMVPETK

[3] = Cytotoxicity in human HeLa cells assessed as reduction in cell viability incubated for 24 hrs by MTT assay; type: cell-based
Method in brief: (§1)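 MTT assay. HeLa (3×10^3 cells) or HepG2 (4×10^3 cells) seeded in DMEM and grown 24 h, then given compound for a further 24 h. Absorbance read at 570 nm against DMSO wells. GI50 from dose-response fit; three experiments, triplicate wells.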

[4] = target: T2, ATP-dependent Clp protease proteolytic subunit (Staphylococcus aureus (strain NCTC 8325), UniProt Q2G036); assay: Inhibition of ClpP in methicillin-resistant Staphylococcus aureus ATCC 33591 assessed as reduction in bacteria-induced hemolysis of sheep erythrocytes by measuring hemoglobin release incubated for 15 mins
T2 sequence (Q2G036 whole entry): T1 sequence (whole entry)

[5] = target: T1, ATP-dependent Clp protease proteolytic subunit (Staphylococcus aureus (strain NCTC 8325)); assay: (§2) Inhibition of N-terminal His6-sumo-tagged full length Staphylococcus aureus ClpP expressed in Escherichia coli BL2 (DE3) pre-incubated for 10 mins before Suc-LY-AMC addition and measured after 1 hr by fluorescence based assay
Method in brief: (§3)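 SaClpP (1 μM monomer) in 100 mM Hepes pH 7.0, 100 mM NaCl. Preincubated 10 min at RT with inhibitor, two-fold dilutions over 8 steps from 100 μM. Suc-LY-AMC at 200 μM, 380/440 nm recorded for 1 h at 37 °C, slopes normalized to DMSO. For kinact/Ki, inhibitor premixed with substrate and reaction started by enzyme, fitted by least squares. Thrice, triplicate wells.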

[6] = target: T2, ATP-dependent Clp protease proteolytic subunit; assay: as §2; method in brief: as §3
[7] = Cytotoxicity in human HepG2 cells assessed as reduction in cell viability incubated for 24 hrs by MTT assay; type: cell-based; method in brief: as §1
[8] = Inhibition of Pseudomonas aeruginosa ClpP1 expressed in Escherichia coli […] pre-incubated for 10 mins before Suc-LY- AMC addition and measured after 1 hr by fluorescence based assay relative to control
Method in brief: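 PaClpP1 (0.5 μM monomer) in 25 mM Tris-Cl pH 7.5, 150 mM NaCl. Preincubated 10 min at RT with inhibitor, two-fold dilutions over 8 steps from 50 μM. Then 50 μM Suc-LY-AMC, 380/440 nm for 1 h at 37 °C, slopes normalized to DMSO. Thrice, triplicate wells.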

[9] = Inhibition of AlgW (unknown origin) up to 100 uM pre-incubated for 10 mins before Abz-T-V-A-W-pNA addition and measured after 1 hr by fluorescence based assay
[10] = target: T1, ATP-dependent Clp protease proteolytic subunit (Staphylococcus aureus (strain NCTC 8325)); assay: as §2, with “[…] assessed as enzyme activity recovery level at 20-fold molar excess” for “(DE3)”, “hr followed by dialysis up to 72 hrs” for “hr”, “assay relative to control” for “assay”; parameters: scale not given: the % may be the effect or the level left
Method in brief: (§4)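 ClpP (1 μM, 100 mM Hepes pH 7.0, 100 mM NaCl) incubated 1 h at RT with 20-fold molar excess inhibitor or DMSO. Dialyzed at 4 °C, buffer changed after 6 h and then every 24 h. Aliquots assayed for peptidase activity with Suc-LY-AMC. Thrice, single sample.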

[11] = target: T1, ATP-dependent Clp protease proteolytic subunit (Staphylococcus aureus (strain NCTC 8325)); assay: Binding affinity to N-terminal His6-sumo-tagged full length Staphylococcus aureus ClpP expressed in Escherichia coli […] assessed as change in melting temperature at 100 uM by differential scanning calorimetry analysis
Method in brief: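 DSC: SaClpP at 0.5 mg/mL (25 μM) incubated at RT with 100 μM inhibitor in assay buffer. Scanned at 1 °C/min over 30–90 °C, with a buffer-buffer scan subtracted. Tm taken as the thermogram peak maximum. Run once, single sample.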

[12] = Inhibition of human ClpP (57 to 277 residues) expressed in Escherichia coli […] pre-incubated for 10 mins before Ac-WLA-AMC addition and measured after 1 hr by fluorescence based assay relative to control
Method in brief: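 hClpP (3.5 μM monomer) in 25 mM Tris-HCl pH 8.0, 100 mM KCl. Preincubated 10 min at RT with inhibitor, two-fold dilutions over 8 steps from 100 μM. Then 100 μM Ac-WLA-AMC, 380/440 nm for 1 h at 37 °C, slopes normalized to DMSO. Thrice, triplicate wells.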

[13] = target: Coagulation factor X (Homo sapiens) (UniProt P00742); assay: Inhibition of human F10a up to 100 uM pre-incubated for 10 mins before Pefachrome Fxa addition and measured after […] based assay
[14] = target: 20S proteasome (Homo sapiens) (UniProt P49721+P20618+P28074+P28062+P28065+P28072+P25786+P25787+P25788+P25789+P28066+P60900+O14818+Q8TAA3+P40306+A5LHX3+P49720+P28070+Q99436); assay: Inhibition of 20S proteasome (unknown origin) pre-incubated before Suc-LLVY-AM addition and measured after 1 hr by fluorescence based assay; type: protein-complex assay
Staphylococcus aureus [15] = assay: Inhibition of Staphylococcus aureus ClpXP expressed in Escherichia coli […] at 1 to 100 uM using FITC-casein substrate in presence of ATP-regenerating system incubated for 50 mins by fluorescence based assay
Method in brief: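 3.6 μM SaClpP with 3 μM SaClpX in 25 mM Hepes pH 7.5, 20 mM MgCl2, 30 mM KCl, 0.03% Tween 20, 10% glycerol, 2 mM DTT. ATP regeneration: 4 mM ATP, 20 U/mL creatine kinase, 16 mM creatine phosphate. FITC-casein 0.048 mg/mL, 494/521 nm for 50 min; slope 300–1200 s vs DMSO. Thrice, triplicate wells.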

Staphylococcus aureus [16] = assay: Growth inhibition of methicillin-resistant Staphylococcus aureus ATCC 33591 up to 64 uM incubated for 18 hrs by broth microdilution method; type: functional, organism-based
Method in brief: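 MRSA ATCC 33591 at ~5×10⁵ CFU/mL in MHB with graded compound concentrations vs DMSO; OD600 growth curves over 18 h; three experiments, triplicate wells. MIC by CLSI broth microdilution in CAMHB, 0.5-256 µg/mL, 18 h at 37 °C, lowest concentration with no visible growth.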

[17] = target: T1, ATP-dependent Clp protease proteolytic subunit (Staphylococcus aureus (strain NCTC 8325)); assay: as §2, with “[…] at 20-fold molar excess” for “(DE3)”, “hr followed by dialysis for 72 hrs” for “hr”, “assay relative to control” for “assay”; method in brief: as §4
Staphylococcus aureus [18] = assay: (§5) Antivirulence activity against methicillin-resistant Staphylococcus aureus ATCC 33591 infected in BALB/c mouse model of skin abscess assessed as reduction in severe alveolar destruction at 3 mg/kg injected into shaved area of skin once daily for 4 days measured after 12 hrs post last dose by hematoxylin and eosin staining based optical microscopy; type: functional, organism-based
Method in brief: (§6)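 Same MRSA ATCC 33591 skin-abscess model in female BALB/c mice (n=5/group), 40 µL compound at 1.5 or 3 mg/kg injected into the infected shaved skin once daily for 4 days. On day 4 infected skin and heart, liver, spleen, lung, kidney fixed in 4% paraformaldehyde, embedded, sectioned, H&E stained and examined by microscopy; PBS-treated uninfected and vehicle controls.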

Staphylococcus aureus [19] = assay: as §5, with “preservation of skin integrity” for “reduction in severe alveolar destruction”; type: functional, organism-based; method in brief: as §6
Staphylococcus aureus [20] = assay: as §5, with “kidney histopathological changes” for “severe alveolar destruction”; type: functional, organism-based; method in brief: as §6
Staphylococcus aureus [21] = assay: as §5, with “liver histopathological changes” for “severe alveolar destruction”; type: functional, organism-based; method in brief: as §6
Staphylococcus aureus [22] = assay: as §5, with “interstitium thickening” for “severe alveolar destruction”; type: functional, organism-based; method in brief: as §6
Staphylococcus aureus [23] = assay: as §5, with “spleen histopathological changes” for “severe alveolar destruction”; type: functional, organism-based; method in brief: as §6
Staphylococcus aureus [24] = assay: as §5, with “heart histopathological changes” for “severe alveolar destruction”; type: functional, organism-based; method in brief: as §6
Staphylococcus aureus [25] = assay: as §5, with “skin inflammation” for “severe alveolar destruction”; type: functional, organism-based; method in brief: as §6

Coagulation factor X (Homo sapiens), sequence (P00742 41-179 limits assumed): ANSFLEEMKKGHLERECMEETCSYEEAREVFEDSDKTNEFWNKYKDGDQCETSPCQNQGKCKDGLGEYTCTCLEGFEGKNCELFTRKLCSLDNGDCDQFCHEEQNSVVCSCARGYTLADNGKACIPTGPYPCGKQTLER
Coagulation factor X (Homo sapiens), sequence (P00742 235-488 limits assumed): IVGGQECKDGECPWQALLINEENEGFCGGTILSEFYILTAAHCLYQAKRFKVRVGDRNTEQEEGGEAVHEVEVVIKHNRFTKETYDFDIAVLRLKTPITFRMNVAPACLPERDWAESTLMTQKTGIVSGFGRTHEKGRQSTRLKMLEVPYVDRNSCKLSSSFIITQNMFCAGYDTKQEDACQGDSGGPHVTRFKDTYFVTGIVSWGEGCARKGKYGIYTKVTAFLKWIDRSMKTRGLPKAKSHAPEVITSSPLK

Compound | HC50 at 0.25 h [1] [µM] | Ratio [2] [×10² /s.M] | GI50 at 24 h [3] [µM] | EC50 [4] [µM] | inhibition [5] | IC50 [6] [µM] | GI50 at 24 h [7] [µM] | Activity [10] [%] | ΔTm [11] [°C] | further results
CC(C)C[C@H](NC(=O)CNC(=O)c1cc(Cl)ccc1Cl)B(O)O [IXAZOMIB] | 408 | 2.4 | 182 | 3.6 | Dose-dependent effect | 5.3 to 5.7 | > 200 | – | – | –
CC(C)Cc1ccc(C(C)C(=O)N[C@@H](Cc2ccc(O)cc2)C(=O)N[C@@H](CC(C)C)B(O)O)cc1 (some centres undefined) | > 500 | 7.2 | 83 | 9.6 | Dose-dependent effect | 1.4 | 117 | 100 | 29.5 to 42.2 | IC50 [8]: 3 to 25 µM; inhibition [9]: inactive; IC50 [12]: 3 to 25 µM; inhibition [13]: inactive; inhibition [14]: Active
COc1ccc(C(=O)N[C@@H](Cc2ccccc2)C(=O)N[C@@H](CC(C)C)B(O)O)cc1 | > 500 | 6.7 | 196 | 3.3 | Dose-dependent effect | 1.9 | > 200 | 100 | 29.5 to 42.2 | IC50 [8]: 3 to 25 µM; inhibition [9]: inactive; IC50 [12]: 3 to 25 µM; inhibition [13]: inactive; inhibition [14]: Active
CC(C)C[C@H](NC(=O)[C@H](Cc1ccccc1)NC(=O)c1cnccn1)B(O)O [BORTEZOMIB] | > 500 | 2.2 | 168 | 23.5 | Dose-dependent effect | 5.3 | 101 | 100 | 29.5 to 42.2 | inhibition (Staphylococcus aureus [15]): inactive
CC(C)Cc1ccc(C(C)C(=O)N[C@@H](Cc2c[nH]c3ccccc23)C(=O)N[C@@H](CC(C)C)B(O)O)cc1 (some centres undefined) | > 500 | 8 | 71.2 | 2.6 | Dose-dependent effect | 1.9 | 54.8 | 100 | 29.5 to 42.2 | growth inhibition (GI) (Staphylococcus aureus [16]): inactive
COC(=O)c1ccc(OC(=O)CCc2cc(OC)c(OC)c(OC)c2)cc1 | – | – | – | – | – | – | – | – | – | inhibition [17]: Active; Activity [11]: inactive
COc1ccc(C(=O)N[C@@H](Cc2ccccc2)C(=O)N[C@@H](CC(C)C)B(O)O)c(C)c1 | > 500 | 9.1 | > 200 | 14.8 | Dose-dependent effect | 1.5 | > 200 | 100 | 29.5 to 42.2 | –
CN[C@H](CC(C)C)C(=O)N[C@H]1C(=O)N[C@@H](CC(N)=O)C(=O)N[C@H]2C(=O)N[C@H]3C(=O)N[C@H](C(=O)N[C@H](C(=O)O)c4cc(O)cc(O)c4-c4cc3ccc4O)[C@H](O)c3ccc(c(Cl)c3)Oc3cc2cc(c3O[C@@H]2O[C@H](CO)[C@@H](O)[C@H](O)[C@H]2O[C@H]2C[C@](C)(N)[C@H](O)[C@H](C)O2)Oc2ccc(cc2Cl)[C@H]1O | – | – | – | – | – | – | – | – | – | Activity (Staphylococcus aureus [18]): Active; Activity (Staphylococcus aureus [19]): Active; Activity (Staphylococcus aureus [20]): Active; Activity (Staphylococcus aureus [21]): Active; Activity (Staphylococcus aureus [22]): Active; Activity (Staphylococcus aureus [23]): Active; Activity (Staphylococcus aureus [24]): Active; Activity (Staphylococcus aureus [25]): Active
